Experimental findings from ChEMBL document CHEMBL1142695, “Discovery of functionally selective 7,8,9,10-tetrahydro-7,10-ethano-1,2,4-triazolo[3,4-a]phthalazines as GABA A receptor agonists at the alpha3 subunit” (J Med Chem, 2005) are described below.

Assay type in all cases: cell-based
The target of assay [1] is T1, GABA-A receptor; alpha-3/beta-3/gamma-2 (Homo sapiens, UniProt P18507+P28472+P34903).
T1 sequence (P18507 whole entry): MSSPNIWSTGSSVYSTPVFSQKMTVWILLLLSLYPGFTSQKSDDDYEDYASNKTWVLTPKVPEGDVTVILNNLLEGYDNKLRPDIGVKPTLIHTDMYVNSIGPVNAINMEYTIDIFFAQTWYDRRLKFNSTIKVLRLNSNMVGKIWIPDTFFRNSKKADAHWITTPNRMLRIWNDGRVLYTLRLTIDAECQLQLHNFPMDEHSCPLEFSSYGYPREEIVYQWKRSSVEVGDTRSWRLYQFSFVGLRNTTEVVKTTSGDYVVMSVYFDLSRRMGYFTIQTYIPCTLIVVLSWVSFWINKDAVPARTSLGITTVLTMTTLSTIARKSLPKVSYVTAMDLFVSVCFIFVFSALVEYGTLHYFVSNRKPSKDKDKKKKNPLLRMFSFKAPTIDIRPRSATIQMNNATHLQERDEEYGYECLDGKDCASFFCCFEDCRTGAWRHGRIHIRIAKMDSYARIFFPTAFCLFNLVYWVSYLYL
T1 sequence (P28472 whole entry): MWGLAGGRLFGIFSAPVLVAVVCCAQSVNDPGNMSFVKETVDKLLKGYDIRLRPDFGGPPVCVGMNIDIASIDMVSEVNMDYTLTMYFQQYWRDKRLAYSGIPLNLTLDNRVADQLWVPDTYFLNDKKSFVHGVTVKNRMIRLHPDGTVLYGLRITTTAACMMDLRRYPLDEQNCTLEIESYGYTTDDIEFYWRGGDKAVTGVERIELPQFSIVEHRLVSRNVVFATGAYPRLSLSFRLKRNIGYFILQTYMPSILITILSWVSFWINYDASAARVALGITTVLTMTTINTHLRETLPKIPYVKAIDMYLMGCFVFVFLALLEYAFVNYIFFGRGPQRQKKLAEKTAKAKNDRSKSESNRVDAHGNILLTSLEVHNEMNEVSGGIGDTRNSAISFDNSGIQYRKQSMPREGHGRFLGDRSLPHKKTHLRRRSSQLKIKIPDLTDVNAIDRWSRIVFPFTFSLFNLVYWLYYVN
T1 sequence (P34903 whole entry): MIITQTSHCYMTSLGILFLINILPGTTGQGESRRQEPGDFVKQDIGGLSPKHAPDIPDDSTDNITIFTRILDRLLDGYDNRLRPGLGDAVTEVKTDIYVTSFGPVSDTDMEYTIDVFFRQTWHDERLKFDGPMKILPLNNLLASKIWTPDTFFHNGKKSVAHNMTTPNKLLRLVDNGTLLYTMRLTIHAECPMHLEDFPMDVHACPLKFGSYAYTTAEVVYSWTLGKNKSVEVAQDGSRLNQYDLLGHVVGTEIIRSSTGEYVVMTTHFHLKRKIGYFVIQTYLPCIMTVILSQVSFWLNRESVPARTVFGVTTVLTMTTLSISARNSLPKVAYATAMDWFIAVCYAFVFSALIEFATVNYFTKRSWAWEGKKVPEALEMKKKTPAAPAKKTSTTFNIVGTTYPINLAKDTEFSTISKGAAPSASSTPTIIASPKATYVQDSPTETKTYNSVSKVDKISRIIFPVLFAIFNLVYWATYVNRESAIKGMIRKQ
Put plainly: Inhibition of [3H]Ro-151788 binding to recombinant human gamma-aminobutyric-acid A receptor alpha-3-beta-3-gamma-2 subtype expressed in L (tk-) cells.

Assay [2] addresses T2, GABA-A receptor; alpha-2/beta-3/gamma-2 (Homo sapiens, UniProt P18507+P28472+P47869).
T2 sequence (P18507 whole entry): T1 sequence (P18507 whole entry)
T2 sequence (P28472 whole entry): T1 sequence (P28472 whole entry)
T2 sequence (P47869 whole entry): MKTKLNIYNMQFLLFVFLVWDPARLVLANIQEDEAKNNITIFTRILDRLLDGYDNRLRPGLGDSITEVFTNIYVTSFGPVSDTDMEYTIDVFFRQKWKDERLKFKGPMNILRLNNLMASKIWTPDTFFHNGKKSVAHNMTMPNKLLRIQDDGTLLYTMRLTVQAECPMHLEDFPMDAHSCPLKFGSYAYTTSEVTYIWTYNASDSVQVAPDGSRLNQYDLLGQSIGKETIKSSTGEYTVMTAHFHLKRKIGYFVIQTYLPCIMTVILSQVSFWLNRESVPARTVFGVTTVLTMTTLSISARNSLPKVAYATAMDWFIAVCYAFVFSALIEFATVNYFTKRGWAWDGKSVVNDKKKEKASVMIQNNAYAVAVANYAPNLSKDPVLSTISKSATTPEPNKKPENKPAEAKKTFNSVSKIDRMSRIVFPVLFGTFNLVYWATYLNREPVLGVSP
Put plainly: Inhibition of [3H]Ro-151788 binding to recombinant human gamma-aminobutyric acid A receptor alpha-2-beta-3-gamma-2 subtype expressed in L (tk-) cells.

Assay [3] has as its target T3, GABA-A receptor; alpha-5/beta-3/gamma-2 (Homo sapiens, UniProt P18507+P28472+P31644).
T3 sequence (P18507 whole entry): T1 sequence (P18507 whole entry)
T3 sequence (P28472 whole entry): T1 sequence (P28472 whole entry)
T3 sequence (P31644 whole entry): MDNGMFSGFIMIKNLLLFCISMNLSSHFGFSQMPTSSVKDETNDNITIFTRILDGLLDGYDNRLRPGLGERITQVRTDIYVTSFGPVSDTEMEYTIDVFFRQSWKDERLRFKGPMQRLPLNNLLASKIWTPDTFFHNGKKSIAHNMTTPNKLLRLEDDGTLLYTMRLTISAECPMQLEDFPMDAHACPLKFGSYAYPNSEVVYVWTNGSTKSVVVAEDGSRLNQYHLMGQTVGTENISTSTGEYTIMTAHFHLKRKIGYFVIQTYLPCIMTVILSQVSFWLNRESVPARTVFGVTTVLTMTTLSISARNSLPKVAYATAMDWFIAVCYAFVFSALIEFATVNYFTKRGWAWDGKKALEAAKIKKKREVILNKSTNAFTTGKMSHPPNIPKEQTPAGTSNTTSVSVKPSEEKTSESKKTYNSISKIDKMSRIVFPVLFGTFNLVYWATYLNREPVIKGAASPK
The experiment in a line: Inhibition of [3H]Ro-151788 binding to recombinant human gamma-aminobutyric-acid A receptor alpha-5-beta-3-gamma-2 subtype expressed in L (tk-) cells.

The target in assay [4] is GABA-A receptor; alpha-3/beta-3/gamma-2 (Homo sapiens) (UniProt P18507+P28472+P34903). Put plainly: Efficacy was measured as modulation of the current in response to GABA at hGABA alpha-3-beta-3-gamma-2 receptor expressed in Xenopus oocytes. The note with it: Oocyte. The method in brief:
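Two-electrode voltage clamp on Xenopus oocytes expressing each receptor combination. […] Value is percent increase or decrease of the EC20 GABA current.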

Assay [5] addresses T4, GABA-A receptor; alpha-1/beta-3/gamma-2 (Homo sapiens, UniProt P14867+P18507+P28472).
T4 sequence (P14867 whole entry): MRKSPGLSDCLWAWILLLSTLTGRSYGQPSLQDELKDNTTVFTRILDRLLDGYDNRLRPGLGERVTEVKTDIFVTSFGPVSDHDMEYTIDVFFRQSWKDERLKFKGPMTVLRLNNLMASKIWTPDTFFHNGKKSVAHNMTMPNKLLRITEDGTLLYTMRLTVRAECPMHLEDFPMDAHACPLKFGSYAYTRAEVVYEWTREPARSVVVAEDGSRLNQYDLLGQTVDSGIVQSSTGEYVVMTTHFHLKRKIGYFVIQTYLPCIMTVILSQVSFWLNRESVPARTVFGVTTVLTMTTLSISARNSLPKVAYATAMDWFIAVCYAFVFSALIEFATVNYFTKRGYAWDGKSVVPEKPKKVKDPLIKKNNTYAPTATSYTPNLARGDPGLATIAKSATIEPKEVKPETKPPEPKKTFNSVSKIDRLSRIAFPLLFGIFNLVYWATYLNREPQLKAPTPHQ
T4 sequence (P18507 whole entry): T1 sequence (P18507 whole entry)
T4 sequence (P28472 whole entry): T1 sequence (P28472 whole entry)
Put plainly: Inhibition of [3H]Ro-151788 binding to recombinant human gamma-aminobutyric-acid A receptor alpha-1-beta-3-gamma-2 subtype expressed in L (tk-) cells.

A word on the Ki: it is a measure of affinity in units of concentration, obtained from inhibition or displacement. Regarding `COC(=O)c1cccnc1COc1nn2c(-c3ccccc3)nnc2c2c1C1CCC2CC1`, the Ki is 7.1 nM in assay [1], 30 nM in assay [2] and 2.5 nM in assay [3]. The Efficacy in assay [4] was determined as 29%.

As for `Cc1ccc(C)c(COc2nn3c(-c4ccccc4)nnc3c3c2C2CCC3CC2)n1`, the Ki in assay [1] stood at 3.6 nM; in assay [2] it was 8.7 nM; in assay [3] it was 0.84 nM; in assay [5], 27 nM. Besides, the Efficacy in assay [4] was 12%.

As to `Cc1ccnc(COc2nn3c(-c4ccccc4)nnc3c3c2C2CCC3CC2)c1C`, the Ki stood at 1.7 nM in assay [1], 4 nM in assay [2], 1 nM in assay [3] and 11 nM in assay [5]. Moreover, in assay [4], the Efficacy turned out to be 17%.

For the compound `Cc1ccc(COc2nn3c(-c4ccccc4)nnc3c3c2C2CCC3CC2)nn1`, the Ki was 10 nM in assay [1], 22 nM in assay [2], 2.1 nM in assay [3] and 50 nM in assay [5]. For the same compound, the Efficacy in assay [4] turned out to be 31%.

For `c1ccc(-c2nnc3c4c(c(OCc5cnccn5)nn23)C2CCC4CC2)cc1`, the inhibition constant Ki in assay [1] was found to be 3 nM; in assay [2], 6.5 nM; in assay [3], 0.77 nM; in assay [5], 16 nM. In assay [4], this compound came in with an Efficacy of 27%.

As to `Cn1ncnc1COc1nn2c(-c3ccccc3)nnc2c2c1C1CCC2CC1`, the Ki in assay [1] amounted to 2.8 nM; in assay [2] it was 5.2 nM; in assay [3] it was 0.39 nM; in assay [5], 11 nM. Besides, the Efficacy in assay [4] was 22%.

As for `COc1cccnc1COc1nn2c(-c3ccccc3)nnc2c2c1C1CCC2CC1`, the Ki in assay [1] worked out at 2.4 nM; in assay [2], 9.1 nM; in assay [3] it was 0.65 nM; in assay [5], 17 nM. For the same compound, the Efficacy in assay [4] stood at 8%.

For the compound `c1ccc(-c2nnc3c4c(c(OCc5nc[nH]n5)nn23)C2CCC4CC2)cc1`, the Efficacy in assay [4] amounted to 49%.

Take `Cc1c[nH]c(COc2nn3c(-c4ccccc4)nnc3c3c2C2CCC3CC2)n1`: the inhibition constant Ki in assay [1] is 7.8 nM; in assay [2] it was 15 nM; in assay [3], 0.9 nM; in assay [5] it was 85 nM. Further, the Efficacy in assay [4] is 28%.

On to `c1ccc(-c2nnc3c4c(c(OCc5ccncn5)nn23)C2CCC4CC2)cc1`, for which the Ki in assay [1] came to 3.1 nM; in assay [2], 8.1 nM; in assay [3] it was 0.555 nM; in assay [5], 22 nM. In addition, the Efficacy in assay [4] stood at 14%.

With `CCCn1cnc(COc2nn3c(-c4ccccc4)nnc3c3c2C2CCC3CC2)n1`, the Ki in assay [1] is 40 nM; in assay [2], 50 nM; in assay [3], 9 nM; in assay [5], 78 nM. In addition, the Efficacy in assay [4] was found to be 83%.

`OCCCCOc1nn2c(-c3ccccc3)nnc2c2c1C1CCC2CC1`: the inhibition constant (Ki) was 19 nM in assay [1], 34 nM in assay [2], 8.5 nM in assay [3] and 71 nM in assay [5]. This compound gave an Efficacy in assay [4] of 20%.

Consider `Cc1cccc(COc2nn3c(-c4ccccc4)nnc3c3c2C2CCC3CC2)n1`, for which the Ki in assay [1] was 20 nM; in assay [2], 36 nM; in assay [3] it was 2.6 nM; in assay [5], 160 nM.

On to `OCc1ccc(COc2nn3c(-c4ccccc4)nnc3c3c2C2CCC3CC2)cc1`, for which the Ki in assay [1] was found to be 44 nM; in assay [2] it was 76 nM; in assay [3] it was 11 nM; in assay [5] it was 520 nM.

As to `Cc1csc(-c2nnc3c4c(c(OCc5ccccn5)nn23)C2CCC4CC2)n1`, the Ki in assay [1] is 100 nM; in assay [2], 140 nM; in assay [3], 26 nM; in assay [5], over 1000 nM.

Consider `CN(C(=O)COc1nn2c(-c3ccccc3)nnc2c2c1C1CCC2CC1)c1ccccc1`, for which the Ki in assay [1] came out at 41 nM; in assay [2] it was 72 nM; in assay [3], 7.4 nM; in assay [5] it was 21 nM.

With `CSOc1ccc(COc2nn3c(-c4ccccc4)nnc3c3c2C2CCC3CC2)cc1`, the Ki in assay [1] was determined as 31 nM; in assay [2], 41 nM; in assay [3], 7.6 nM; in assay [5], 96 nM.

With `Clc1ccc(COc2nn3c(-c4ccccc4)nnc3c3c2C2CCC3CC2)nn1`, the Ki in assay [1] came out at 23 nM; in assay [2], 42 nM; in assay [3] it was 1.3 nM; in assay [5] it was 73 nM.

Consider `c1ccc(-c2nnc3c4c(c(OCc5ncccc5OC5CCC5)nn23)C2CCC4CC2)cc1`, for which the Ki was 38 nM in assay [1], 43 nM in assay [2], 4.2 nM in assay [3] and 32 nM in assay [5].

On to `c1ccc(-c2nnc3c4c(c(OCc5ccco5)nn23)C2CCC4CC2)cc1`, for which the Ki in assay [1], in assay [2], in assay [3] and in assay [5] was over 500 nM each time.

In the case of `Cc1cc(COc2nn3c(-c4ccccc4)nnc3c3c2C2CCC3CC2)sn1`, the inhibitory constant (Ki) amounted to 99 nM in assay [1], 130 nM in assay [2], 11 nM in assay [3] and 210 nM in assay [5].

`Cc1conc1COc1nn2c(-c3ccccc3)nnc2c2c1C1CCC2CC1`: the Ki in assay [1] was determined as 18 nM; in assay [2], 35 nM; in assay [3], 2.7 nM; in assay [5], 80 nM.
